Laboratory results published in paper PMC7540589 (Chemmedchem, 2020).

Assay: Thermal and radiochemical stability during 68Ga-radiolabeling
Type: physicochemical
Details: elevated temperature of 99 °C
Procedure, shortened: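 Precursor (20 nmol in water) was added to 376.6–461.0 MBq ⁶⁸Ga³⁺ from ⁶⁸Ge/⁶⁸Ga generator fractioned elution with 0.1 M HCl. The mixture was titrated to pH 3.5–4.0 with 1.25 M sodium acetate and heated at 99 °C for 10 min. Reaction mixtures were analysed by analytical radio-HPLC.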

thermal stability of precursor: stable
Substance: Ac[D‐Cys^29,Lys(DOTA)^31,Cys^34]NPY29‐36 [Compound 4]
